The term pEC50 denotes −log10 of the EC50, conventionally taken in molar units. Broadly, the CC50 is the concentration that lowers cell viability or growth by half.

pEC50: −log10 of the molar value. The source made the active and inactive calls. The rule behind the calls is not given here.

Experimental findings from ChEMBL document CHEMBL4152296, “Synthesis, biological evaluation and molecular modeling of novel azaspiro dihydrotriazines as influenza virus inhibitors targeting the host factor dihydrofolate reductase (DHFR)” (Eur J Med Chem, 2018) are described below.

Data set [1] deals with Yellow fever virus. The data set can be described thus: Antiviral activity against Yellow fever virus infected in African green monkey Vero cells assessed as inhibition of virus-induced cytopathic effect after 3 to 6 days by MTS assay. It counts as functional, organism-based. (In general: Cytopathic effects are the visible damage that an infection or toxin causes in cultured cells.)

Data set [2] has as its system Human alphaherpesvirus 2. The data set can be described thus: Antiviral activity against Herpes simplex virus type 2 infected in human HEL299 cells assessed as inhibition of virus-induced cytopathic effect after 3 to 6 days by MTS assay. It counts as functional, organism-based.
In data set [3] the test system is Vaccinia virus. The data set can be described thus: Antiviral activity against Vaccinia virus infected in human HEL299 cells assessed as inhibition of virus-induced cytopathic effect after 3 to 6 days by MTS assay. It counts as functional, organism-based. To be noted: Orthopoxvirus vaccinia.
Data set [4] concerns Human respirovirus 3. The data set can be described thus: Antiviral activity against Parainfluenza virus 3 infected in African green monkey Vero cells assessed as inhibition of virus-induced cytopathic effect after 3 to 6 days by MTS assay. It is filed as functional, organism-based.
Data set [5] relates to Respiratory syncytial virus. The data set can be described thus: Antiviral activity against Respiratory syncytial virus Long infected in human HeLa cells assessed as inhibition of virus-induced cytopathic effect after 3 to 6 days by MTS based microscopy. It is filed as functional, organism-based.
The test system of data set [6] is Mammalian orthoreovirus 1. The data set can be described thus: Antiviral activity against Reovirus-1 infected in African green monkey Vero cells assessed as inhibition of virus-induced cytopathic effect after 3 to 6 days by MTS assay. It counts as functional, organism-based.
Data set [7] is described as follows: Cytotoxicity against human HeLa cells assessed as alterations in normal cell morphology measured after 3 to 6 days by microscopic analysis. It counts as cell-based. Summed up: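 Mock-infected HeLa cultures in 2% FCS medium received serial five-fold dilutions […] for 3–6 days at 37 °C. MCC was the lowest concentration giving microscopically visible minimal change in cell morphology (rounding, shrinking, lysis).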

In data set [8] the test system is Sindbis virus. The data set can be described thus: Antiviral activity against Sindbis virus infected in African green monkey Vero cells assessed as inhibition of virus-induced cytopathic effect after 3 to 6 days by MTS assay. It counts as functional, organism-based.
Data set [9] deals with Vero. The data set can be described thus: Cytotoxicity against African green monkey Vero cells assessed as reduction in cell viability measured after 3 to 6 days by MTS assay. It is filed as cell-based. To be noted: chlorocebus sabaeus.
Data set [10] deals with Vesicular stomatitis virus. The data set can be described thus: Antiviral activity against Vesicular stomatitis virus infected in human HEL299 cells assessed as inhibition of virus-induced cytopathic effect after 3 to 6 days by MTS assay. It is filed as functional, organism-based.
Data set [11] in a line: Cytotoxicity against MDCK cells assessed as alterations in normal cell morphology measured after 3 to 6 days by microscopic analysis. It counts as cell-based, Canis lupus familiaris. To be noted: dog. The method in brief: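 Uninfected MDCK cultures in FCS-free Ultra MDCK medium with trypsin received five-fold compound dilutions (up to […]) for 3–6 days at 35 °C. Microscopy scored morphology, and MCC was taken as the lowest concentration causing minimal rounding, shrinking or lysis.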

In data set [12] the test system is Human coronavirus 229E. The data set can be described thus: Antiviral activity against Human coronavirus 229E infected in human HEL299 cells assessed as inhibition of virus-induced cytopathic effect after 3 to 6 days by MTS assay. It counts as functional, organism-based.
Data set [13] concerns Human adenovirus 2. The data set can be described thus: Antiviral activity against Human adenovirus type 2 infected in human HEL299 cells assessed as inhibition of virus-induced cytopathic effect after 3 to 6 days by MTS assay. It counts as functional, organism-based.
The subject of data set [14] is Human immunodeficiency virus. The data set can be described thus: Antiviral activity against HIV. It is filed as functional, organism-based.
Data set [15] deals with MDCK. The data set can be described thus: Cytotoxicity against MDCK cells assessed as reduction in cell viability measured after 3 to 6 days by MTS assay. It counts as cell-based, Canis lupus familiaris. To be noted: dog. The method in brief: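 Mock-infected MDCK plates were run in parallel (FCS-free Ultra MDCK medium with TPCK-trypsin) with serial five-fold dilutions up to […], 35 °C for 3–6 days. CC50 was interpolated from semi-log dose-response curves; mean of two or three experiments.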
(In general: Formazan colour is commonly taken as a measure of viable cells.)

Data set [16] concerns Coxsackievirus B4. The data set can be described thus: Antiviral activity against Coxsackie B4 virus infected in human HeLa cells assessed as inhibition of virus-induced cytopathic effect after 3 to 6 days by MTS assay. It counts as functional, organism-based.
Data set [17] concerns Human alphaherpesvirus 1. The data set can be described thus: Antiviral activity against Herpes simplex virus type 1 infected in human HEL299 cells assessed as inhibition of virus-induced cytopathic effect after 3 to 6 days by MTS assay. It counts as functional, organism-based.
Data set [18] relates to Punta Toro virus. The data set can be described thus: Antiviral activity against Punta Toro virus infected in African green monkey Vero cells assessed as inhibition of virus-induced cytopathic effect after 3 to 6 days by MTS assay. It counts as functional, organism-based.
The test system of data set [19] is Influenza B virus. The data set can be described thus: Antiviral activity against Influenza B virus B/Ned/537/05 infected in MDCK cells assessed as protection against virus-induced reduction in cell viability after 3 to 6 days by MTS assay. It counts as functional, organism-based. To be noted: B/Ned/537/05, MDCK. The method in brief: (§1)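 MDCK cells seeded at 9000/well and infected one day later (semiconfluent) with 100 CCID50 virus. Medium was FCS-free Ultra MDCK with 2 μg/mL TPCK-trypsin. Serial five-fold compound dilutions (top 100 μM) were added with the virus, followed by 3–6 days at 35 °C. MTS read-out gave % protection versus virus and mock controls. EC50 was interpolated from semi-log curves; mean of two or three experiments.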

Data set [20] relates to Influenza A virus. The data set can be described thus: Antiviral activity against Influenza A virus (A/Puerto Rico/8/34(H1N1)) infected in MDCK cells assessed as protection against virus-induced reduction in cell viability after 3 to 6 days by MTS assay. To be noted: A/Puerto Rico/8/1934(H1N1). It counts as functional, organism-based. The method in brief: as §1

In the case of `NC1=NC2(CCNCC2)N(c2cccc(Cl)c2)C(N)=N1`, the outcome in [1], in data set [2], in data set [3], in data set [4], in data set [6] and in [8] was inactive. Besides, the result in data set [10], in data set [12], in data set [13], in [14], in data set [16] and in data set [17] was inactive. Besides, the outcome in data set [18] was inactive. For the same compound, the negative logarithm of the EC50 (pEC50) in [5], in data set [19] and in data set [20] was less than 4.00 each time. In addition, the MCC in data set [7] and in data set [11] was more than 100 µM in each case. In addition, in data set [9], the Activity result is “Non-Toxic”. Further, the CC50 in data set [15] is more than 100 µM.

Turning to `COc1cccc(N2C(N)=NC(N)=NC23CCNCC3)c1`, the result in data set [1], in data set [2], in data set [3], in data set [4], in [6] and in [8] was inactive. Moreover, the result in data set [10], in data set [12], in [13], in data set [14], in [16] and in data set [17] was inactive. Besides, the result in data set [18] was inactive. Further, the negative-log EC50 (pEC50) in [5], in [19] and in data set [20] was less than 4.00 each time. The MCC in data set [7] and in [11] was more than 100 µM each time. In addition, in data set [9], the Activity entry is recorded as “Non-Toxic”. Also, the half-maximal cytotoxic concentration (CC50) in data set [15] was more than 100 µM.

In the case of `COCCN1C(N)=NC(N)=NC12CCN(S(=O)(=O)c1ccccc1)CC2`, the result in [1], in [2], in data set [3], in data set [4], in data set [6] and in [8] was inactive. Also, the result in data set [10], in data set [12], in data set [13], in [14], in data set [16] and in [17] was inactive. For the same compound, the outcome in [18] was inactive. Also, the pEC50 in data set [5], in data set [19] and in data set [20] was less than 4.00 throughout. The MCC in [7] and in [11] was more than 100 µM throughout. Moreover, the Activity entry in [9] was “Non-Toxic”. The cytotoxic concentration (CC50) in [15] is more than 100 µM.

For the compound `COc1cccc(N2C(N)=NC(N)=NC23CCN(C(=O)OC(C)(C)C)CC3)c1`, the outcome in [1], in data set [2], in data set [3], in data set [4], in data set [6] and in data set [8] was inactive. The result in data set [10], in data set [12], in [13], in data set [14], in data set [16] and in [17] was inactive. Also, in data set [18], the result was inactive. For the same compound, the negative-log EC50 (pEC50) is less than 4.00 in [5], 4.41 in data set [19] and 4.06 in [20]. The MCC in data set [7] was more than 100 µM; in data set [11] it was not below 100 µM. Besides, the Activity entry in data set [9] is given as “Non-Toxic”. Besides, in [15], the half-maximal cytotoxic concentration (CC50) is more than 100 µM.

Turning to `COCCN1C(N)=NC(N)=NC12CCN(C(=O)NC1CCC(C)CC1)CC2` (stereo not given), the outcome in data set [1], in data set [2], in data set [3], in data set [4], in data set [6] and in data set [8] was inactive. Moreover, the result in [10], in data set [12], in [13], in data set [14], in data set [16] and in data set [17] was inactive. In data set [18], the result was inactive. The pEC50 in data set [5], in data set [19] and in data set [20] was less than 4.00 each time. Besides, the MCC in [7] and in [11] was more than 100 µM each time. Also, in data set [9], the Activity result is recorded as “Non-Toxic”. Further, the cytotoxic concentration (CC50) in [15] was more than 100 µM.

For `Cl.NC1=NC2(CCCN(Cc3ccccc3)C2)N(c2ccc(Cl)cc2)C(N)=N1` (stereo not given), the result in data set [1], in data set [2], in [3], in data set [4], in data set [6] and in [8] was inactive. The outcome in [10], in [12], in data set [13], in [14], in data set [16] and in data set [17] was inactive. In addition, the outcome in data set [18] was inactive. Also, the negative-log EC50 (pEC50) in data set [5], in data set [19] and in data set [20] was less than 4.00 each time. Besides, the MCC in data set [7] and in data set [11] was 100 µM throughout. Also, the Activity result in data set [9] is recorded as “Non-Toxic”. The cytotoxic concentration (CC50) in data set [15] was determined as 45 µM.

As to `CC(C)(C)OC(=O)N1CCC2(CC1)N=C(N)N=C(N)N2Cc1cccc(Cl)c1`, the result in data set [1], in data set [2], in data set [3], in data set [4], in [6] and in [8] was inactive. Moreover, the outcome in [10], in data set [12], in data set [13], in data set [14], in data set [16] and in data set [17] was inactive. Besides, in data set [18], the outcome was inactive. Besides, the pEC50 in data set [5], in [19] and in data set [20] was less than 4.00 in each case. The MCC in data set [7] and in [11] was more than 100 µM each time. Further, the Activity entry in data set [9] was “Non-Toxic”. For the same compound, the CC50 in [15] is more than 100 µM.

Turning to `CCCCC(=O)N1CCC2(CC1)N=C(N)N=C(N)N2c1cccc(OC)c1`, the outcome in [1], in data set [2], in data set [3], in data set [4], in data set [6] and in data set [8] was inactive. Moreover, the outcome in data set [10], in [12], in data set [13], in data set [14], in data set [16] and in data set [17] was inactive. For the same compound, the result in [18] was inactive. The negative logarithm of the EC50 (pEC50) was less than 4.00 in data set [5], 4.55 in data set [19] and less than 4.00 in data set [20]. For the same compound, the MCC was more than 100 µM in [7] and not below 100 µM in data set [11]. The Activity entry in data set [9] is reported as “Non-Toxic”. Besides, the half-maximal cytotoxic concentration (CC50) in data set [15] was more than 100 µM.
